Legend:
Na+ channel (site 2) = assay: radioligand competition; settings: read-out: IC50 (M) ^a
Outline: (§1)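 Outsourced radioligand competition binding panel of receptors, transporters and ion channels. Primary screen used a single 10 μmol L−1 concentration of test compound to give % inhibition of control specific binding. […] IC50 and Hill coefficient were obtained by non-linear regression.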

[1] = test system: Ca2+ channel (L, verapamil site); assay: radioligand competition; settings: read-out: IC50 (M) ^a
Outline: as §1

Sigma (1 and 2) = assay: radioligand competition; settings: read-out: IC50 (M) ^a; non-selective sigma 1 and 2
Outline: as §1

[2] = molecular target: NMDA receptor (ion-channel / PCP site), rat forebrain membranes; assay: enhancement of [3H]MK-[…]) binding; settings: 5 mM Tris-HCl pH 7.4, 25 °C, 20 h

## COc1cccc(N(C)C(=N)Nc2cc(SC)ccc2Cl)c1 [GMOM, N‐(2‐chloro‐5‐thiomethylphenyl)‐N′‐(3‐methoxyphenyl)‐N′‐methylguanidine]
Na+ channel (site 2)
  IC50: 3.9e-06 M
[1]
  IC50: 2.2e-06 M
Sigma (1 and 2)
  IC50: 2.2e-06 M

## N[C@@H](CCC(=O)O)C(=O)O [L-glutamate]
[2]; agonist (glutamate) site, no added glycine
  EC50: 200 ± 10 nM

## NCC(=O)O [glycine]
[2]; co-agonist (glycine) site, no added glutamate
  EC50: 1050 ± 500 nM

Source: paper PMC6381215 (Pharmacology Research & Perspectives, 2019)
